Measured values: ChEMBL document CHEMBL1955832, “Facile synthesis, characterization and pharmacological activities of 3,6-disubstituted 1,2,4-triazolo[3,4-b][1,3,4]thiadiazoles and 5,6-dihydro-3,6-disubstituted-1,2,4-triazolo[3,4-b][1,3,4]thiadiazoles” (2012)
Values after ≈ are worked out from the molar mass of the structure shown. Active and inactive are the calls of the source. The calls are words filed in the database; no cut-off is given here.

What was measured:
Rattus norvegicus = assay: Antiinflammatory activity rat assessed as reduction of carrageenan-induced paw oedema at 100 mg/kg, po administered 30 mins before carrageenan challenge measured after 60 to 180 mins; assay type: functional, organism-based; set-up: dose 100 mg/kg
Summary of the method: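 Rats randomly assigned, 100 mg/kg orally as suspension in 1% carboxymethyl cellulose, 30 min before carrageenan injected into right hind paw. Paw thickness measured with vernier callipers at 60, 120 and 180 min. Diclofenac reference; mean ± SEM, n = 6, vs vehicle control.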

Mus musculus [1] = assay: Analgesic activity Wistar albino mouse assessed as tail withdrawal latency time at 100 mg/kg, po administered by intragastric tube after 60 mins (reference value: 1.363 +/- 0.1297 sec); assay type: functional
Mus musculus [2] = assay: Analgesic activity Wistar albino mouse assessed as tail withdrawal latency time at 100 mg/kg, po administered by intragastric tube after 120 mins (reference value: 1.363 +/- 0.1297 sec); assay type: functional
Mus musculus [3] = assay: Analgesic activity Wistar albino mouse assessed as tail withdrawal latency time at 100 mg/kg, po administered by intragastric tube after 180 mins (reference value: 1.363 +/- 0.1297 sec); assay type: functional
[4] = system: Radical scavenging activity; assay: Antioxidant activity of the compound assessed as DPPH radical scavenging activity at 200 ug/ml after 20 mins; assay type: functional
Summary of the method: (§1)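 Compound dissolved in methylene dichloride at the stated concentration, mixed with 4 mL 0.1 mM methanolic DPPH, held 20 min at ambient temperature; absorbance read at 517 nm. Scavenging % = (A_DPPH − A_test)/A_DPPH × 100. Triplicate; ascorbic acid positive control.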

[5] = system: Radical scavenging activity; assay: Antioxidant activity of the compound assessed as DPPH radical scavenging activity at 400 ug/ml after 20 mins; assay type: functional; summary of the method: as §1
[6] = system: Radical scavenging activity; assay: Antioxidant activity of the compound assessed as DPPH radical scavenging activity at 800 ug/ml after 20 mins; assay type: functional; summary of the method: as §1
Staphylococcus aureus [7] = assay: Antibacterial activity against Staphylococcus aureus ATTC 25923 after 16 to 18 hrs by serial dilution method; assay type: functional
Summary of the method: (§2)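 Serial drug dilutions in Mueller-Hinton broth adjusted to pH 5.0 with phosphate buffer, inoculated with standardized bacterial suspension, incubated 16–18 h at 37 °C; MIC taken as lowest concentration without conspicuous growth.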

Staphylococcus aureus [8] = assay: Antibacterial activity against Staphylococcus aureus ATTC 25923 at MIC after 3 to 4 days by disc diffusion method; assay type: functional
Summary of the method: (§3)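 Agar well diffusion: seeded agar plates dried 1 h at 37 °C, wells punched and filled with test compound at MIC level in DMSO; DMSO solvent control. Plates in triplicate, kept at 37 °C for 3–4 days; zone of inhibition read.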

Escherichia coli [9] = assay: Antibacterial activity against Escherichia coli ATTC 25922 after 16 to 18 hrs by serial dilution method; assay type: functional; summary of the method: as §2
Escherichia coli [10] = assay: Antibacterial activity against Escherichia coli ATTC 25922 at MIC after 3 to 4 days by disc diffusion method; assay type: functional; summary of the method: as §3
Pseudomonas aeruginosa [11] = assay: Antibacterial activity against Pseudomonas aeruginosa ATTC 27853 after 16 to 18 hrs by serial dilution method; assay type: functional; summary of the method: as §2
Pseudomonas aeruginosa [12] = assay: Antibacterial activity against Pseudomonas aeruginosa ATTC 27853 at MIC after 3 to 4 days by disc diffusion method; assay type: functional; summary of the method: as §3
Klebsiella pneumoniae [13] = assay: Antibacterial activity against recultured Klebsiella pneumoniae after 16 to 18 hrs by serial dilution method; assay type: functional; summary of the method: as §2
Klebsiella pneumoniae [14] = assay: Antibacterial activity against recultured Klebsiella pneumoniae at MIC after 3 to 4 days by disc diffusion method; assay type: functional; summary of the method: as §3
Talaromyces marneffei [15] = assay: Antifungal activity against recultured Penicillium marneffei by serial plate dilution method; assay type: functional
Talaromyces marneffei [16] = assay: Antifungal activity against recultured Penicillium marneffei at MIC after 3 to 4 days; assay type: functional
[17] = system: Trichophyton mentagrophytes; assay: Antifungal activity against recultured Trichophyton mentagrophytes by serial plate dilution method; assay type: functional
[18] = system: Trichophyton mentagrophytes; assay: Antifungal activity against recultured Trichophyton mentagrophytes at MIC after 3 to 4 days; assay type: functional
Aspergillus flavus [19] = assay: Antifungal activity against Aspergillus flavus NCIM 524 by serial plate dilution method; assay type: functional
Aspergillus flavus [20] = assay: Antifungal activity against Aspergillus flavus NCIM 524 at MIC after 3 to 4 days; assay type: functional
Aspergillus fumigatus [21] = assay: Antifungal activity against Aspergillus fumigatus NCIM 902 by serial plate dilution method; assay type: functional
Aspergillus fumigatus [22] = assay: Antifungal activity against Aspergillus fumigatus NCIM 902 at MIC after 3 to 4 days; assay type: functional

Row | Compound | Activity (Rattus norvegicus) | Time (Mus musculus [1]) [s] | Time (Mus musculus [2]) [s] | Time (Mus musculus [3]) [s] | inhibition [4] [%] | inhibition [5] [%] | inhibition [6] [%] | MIC (Staphylococcus aureus [7]) [µM] | diameter of the inhibition zone (DIZ) (Staphylococcus aureus [8]) [mm] | MIC (Escherichia coli [9]) [µM] | diameter of the inhibition zone (DIZ) (Escherichia coli [10]) [mm] | MIC (Pseudomonas aeruginosa [11]) [µM] | diameter of the inhibition zone (DIZ) (Pseudomonas aeruginosa [12]) [mm] | MIC (Klebsiella pneumoniae [13]) [µM] | diameter of the inhibition zone (DIZ) (Klebsiella pneumoniae [14]) [mm] | MIC (Talaromyces marneffei [15]) [µM] | diameter of the inhibition zone (DIZ) (Talaromyces marneffei [16]) [mm] | MIC [17] [µM] | diameter of the inhibition zone (DIZ) [18] [mm] | MIC (Aspergillus flavus [19]) [µM] | also measured
1 | COc1ccc(Br)c(-c2n[nH]c(=S)n2N)c1 | Active | 3.463 | 3.388 | 2.338 | 52.7 | 56.8 | 67.5 | 41.5 (≈ 12.5 µg/mL) | 11 | 20.8 (≈ 6.25 µg/mL) | 16 | 41.5 (≈ 12.5 µg/mL) | 11 | 20.8 (≈ 6.25 µg/mL) | 16 | 20.8 (≈ 6.25 µg/mL) | 16 | 20.8 (≈ 6.25 µg/mL) | 16 | 20.8 (≈ 6.25 µg/mL) | diameter of the inhibition zone (DIZ) (Aspergillus flavus [20]): 16 mm; MIC (Aspergillus fumigatus [21]): 20.8 µM (≈ 6.25 µg/mL); diameter of the inhibition zone (DIZ) (Aspergillus fumigatus [22]): 16 mm
2 | COc1ccc(Br)c(-c2nnc3sc(-c4cc(Cl)cc(Cl)c4)nn23)c1 | Active | 3.421 | 3.075 | 2.388 | 49.8 | 54.3 | 66.8 | 27.4 (≈ 12.5 µg/mL) | 11 | 13.7 (≈ 6.25 µg/mL) | 16 | 13.7 (≈ 6.25 µg/mL) | 16 | 13.7 (≈ 6.25 µg/mL) | 16 | 13.7 (≈ 6.25 µg/mL) | 16 | 13.7 (≈ 6.25 µg/mL) | 16 | 27.4 (≈ 12.5 µg/mL) | diameter of the inhibition zone (DIZ) (Aspergillus flavus [20]): 11 mm; MIC (Aspergillus fumigatus [21]): 13.7 µM (≈ 6.25 µg/mL); diameter of the inhibition zone (DIZ) (Aspergillus fumigatus [22]): 16 mm
3 | COc1ccc(Br)c(-c2nnc3n2NC(c2ccc([N+](=O)[O-])cc2)S3)c1 (stereo unspecified) | Active | 3.675 | 3.563 | 2.425 | 53.2 | 72.4 | 82.7 | 28.8 (≈ 12.5 µg/mL) | 11 | 28.8 (≈ 12.5 µg/mL) | 11 | 14.4 (≈ 6.25 µg/mL) | 16 | 14.4 (≈ 6.25 µg/mL) | 16 | 14.4 (≈ 6.25 µg/mL) | 16 | 28.8 (≈ 12.5 µg/mL) | 11 | 14.4 (≈ 6.25 µg/mL) | diameter of the inhibition zone (DIZ) (Aspergillus flavus [20]): 16 mm; MIC (Aspergillus fumigatus [21]): 14.4 µM (≈ 6.25 µg/mL); diameter of the inhibition zone (DIZ) (Aspergillus fumigatus [22]): 16 mm
4 | COc1ccc(C2Nn3c(nnc3-c3cc(OC)ccc3Br)S2)cc1 (stereo unspecified) | Active | 3.468 | 3.334 | 2.841 | 40.6 | 65.9 | 77.9 | 29.8 (≈ 12.5 µg/mL) | 11 | 29.8 (≈ 12.5 µg/mL) | 11 | 29.8 (≈ 12.5 µg/mL) | 11 | 29.8 (≈ 12.5 µg/mL) | 11 | 14.9 (≈ 6.25 µg/mL) | 16 | 29.8 (≈ 12.5 µg/mL) | 11 | 29.8 (≈ 12.5 µg/mL) | diameter of the inhibition zone (DIZ) (Aspergillus flavus [20]): 11 mm; MIC (Aspergillus fumigatus [21]): 14.9 µM (≈ 6.25 µg/mL); diameter of the inhibition zone (DIZ) (Aspergillus fumigatus [22]): 16 mm
5 | COc1ccc(Br)c(-c2nnc3n2NC(c2ccc(Cl)cc2)S3)c1 (stereo unspecified) | Active | 3.675 | 3.563 | 2.425 | 42.3 | 48.1 | 63.4 | 29.5 (≈ 12.5 µg/mL) | 11 | 14.8 (≈ 6.25 µg/mL) | 16 | 14.8 (≈ 6.25 µg/mL) | 16 | 14.8 (≈ 6.25 µg/mL) | 16 | 16.1 (≈ 6.8 µg/mL) | 11 | 16.1 (≈ 6.8 µg/mL) | 16 | 16.1 (≈ 6.8 µg/mL) | diameter of the inhibition zone (DIZ) (Aspergillus flavus [20]): 16 mm; MIC (Aspergillus fumigatus [21]): 16.1 µM (≈ 6.8 µg/mL); diameter of the inhibition zone (DIZ) (Aspergillus fumigatus [22]): 16 mm
6 | COc1ccc(Br)c(-c2nnc3n2NC(c2cccc(Cl)c2)S3)c1 (stereo unspecified) | Active | 3.546 | 3.623 | 2.235 | 35.9 | 44.7 | 62.5 | 29.5 (≈ 12.5 µg/mL) | 11 | 29.5 (≈ 12.5 µg/mL) | 11 | 29.5 (≈ 12.5 µg/mL) | 11 | 29.5 (≈ 12.5 µg/mL) | 11 | 29.5 (≈ 12.5 µg/mL) | 11 | 29.5 (≈ 12.5 µg/mL) | 11 | 29.5 (≈ 12.5 µg/mL) | diameter of the inhibition zone (DIZ) (Aspergillus flavus [20]): 11 mm; MIC (Aspergillus fumigatus [21]): 29.5 µM (≈ 12.5 µg/mL); diameter of the inhibition zone (DIZ) (Aspergillus fumigatus [22]): 11 mm
7 | COc1ccc(Br)c(-c2nnc3sc(-c4ccc(N)cc4)nn23)c1 | Active | 3.675 | 3.563 | 2.425 | 60.3 | 68 | 75.9 | 31.1 (≈ 12.5 µg/mL) | 11 | 31.1 (≈ 12.5 µg/mL) | 11 | 15.5 (≈ 6.25 µg/mL) | 16 | 31.1 (≈ 12.5 µg/mL) | 11 | 31.1 (≈ 12.5 µg/mL) | 11 | 15.5 (≈ 6.25 µg/mL) | 16 | 31.1 (≈ 12.5 µg/mL) | diameter of the inhibition zone (DIZ) (Aspergillus flavus [20]): 11 mm; MIC (Aspergillus fumigatus [21]): 31.1 µM (≈ 12.5 µg/mL); diameter of the inhibition zone (DIZ) (Aspergillus fumigatus [22]): 11 mm
